In ChEMBL document CHEMBL1126098, “Synthesis and SAR of 6-substituted purine derivatives as novel selective positive inotropes” (J Med Chem, 1992):
Activity calls are given as the source filed them. No cut-off for these calls is given here.

What was measured:
[1] = tested on: Canis familiaris; experiment: Mean arterial blood pressure determined in dog after administering ca. 1.875 mg/kg drug intra venously; type: functional, Canis lupus familiaris
In short: (§1)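 Adult mongrel dogs anesthetized with sodium pentobarbital (45 mg/kg ip) and artificially respired. MAP measured via cannulated femoral artery; HR from cardiotachometer; LV +dP/dtmax via Millar catheter; CF by Walton Brodie strain gauge on right ventricle (baseline tension 100 g). Compound in 10% DMF/saline or HCl salt, infused iv into femoral vein over 5 min per step. Each step given at peak of the prior one; three to four increasing doses. Response expressed as % change from predrug control; n = 1–5 dogs.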

[2] = tested on: Canis familiaris; experiment: Cardiac force was determined in dog after administering ca. 1.875 mg/kg drug intra venously; type: functional, Canis lupus familiaris; in short: as §1
[3] = tested on: Canis familiaris; experiment: Heart rate determined in dog after administering ca. 1.875 mg/kg drug intra venously; type: functional, Canis lupus familiaris; in short: as §1
[4] = tested on: Canis familiaris; experiment: Dose to produce a 50% increase of CF n dog after administering ca. 1.875 mg/kg drug intra venously; type: functional; settings: Canis lupus familiaris; in short: as §1
[5] = species: Canis familiaris; experiment: dP/dt max was determined in dog; type: functional, Canis lupus familiaris; parameters: unit not given beside the values; in short: as §1
[6] = Relative changes in CF was determined by calculating the effective concentration that produced a 50% of maximum increase in tension; type: functional, Mustela putorius furo
In short: (§2)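 Ferret papillary muscle in Tyrode's solution with timolol (1×10^-7 M); compound given at cumulative serially increasing concentrations, each read at 15 min. EC50 is the concentration giving 50% of that compound's own maximal tension increase. Estimated graphically from mean data, n ≥ 3.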

[7] = In vitro changes in contractile force (CF) quantitated by determining the maximal increase in isometric tension by using ferret papillary muscle; type: functional, Mustela putorius furo, Muscle tissue
In short: (§3)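 Isolated ferret papillary muscle in Tyrode's solution with timolol (1×10^-7 M), equilibrated 2 h. Compound diluted from 1×10^-2 M DMSO stock and added at serially increasing concentrations, up to 10 μM. Isometric tension read 15 min after each addition. Result is maximal increase as % of control tension, from mean of n ≥ 3.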

[8] = tested on: Canis familiaris; experiment: Heart rate in dog after administering ca. 1.875 mg/Kg drug intravenously; type: functional, Canis lupus familiaris; in short: as §1
[9] = tested on: Canis familiaris; experiment: Cardiac force in dog after administering ca. 1.875 mg/Kg drug intravenously.; type: functional, Canis lupus familiaris; parameters: unit not given beside the values; in short: as §1
[10] = tested on: Canis familiaris; experiment: Mean arterial blood pressure in dog after administering ca. 1.875 mg/Kg drug intravenously.; type: functional, Canis lupus familiaris; parameters: unit not given beside the values; in short: as §1
[11] = tested on: Canis familiaris; experiment: Effective dose required to produce 50% increase of cardiac force in dog after administering ca. 1.875 mg/Kg drug intravenously; type: functional; settings: Canis lupus familiaris, iv; in short: as §1
[12] = Relative change in CF was determined by calculating the effective concentration that produced a 50% of maximum increase in tension; type: functional, Mustela putorius furo; in short: as §2
[13] = Relative change in CF was determined by calculating the effective concentration that produced a 50% of maximum increase in tension.; type: functional, Mustela putorius furo; in short: as §2
[14] = species: Mustela putorius furo; experiment: In vitro changes in contractile force (CF) quantitated by determining the maximal increase in isometric tension by using ferret papillary muscle.; type: functional, tissue-based; settings: Muscle tissue; in short: as §3

## CC(=O)Oc1ccccc1C(=O)OC(CSc1[nH]cnc2ncnc1-2)CN1CCN(C(c2ccc(F)cc2)c2ccc(F)cc2)CC1 (stereo not drawn)
[1]
  MPA: 0
[2]
  Cardiac force: 56
[3]
  Heart rate: 1
[4]
  ED50: 1.6 mg/kg
[5]
  dP/dt max: 34
[6]
  EC50: 2500 nM
[7]
  Max: 34%

## OC(CSc1ncnc2[nH]cnc12)CN1CCN(C(c2ccc(F)cc2)c2ccc(F)cc2)CC1 (stereo not drawn) [CARSATRIN]
[8]
  Heart rate: 0
[9]
  Cardiac force: 224
[10]
  MAP: -5
[5]
  dP/dt max: 150
[11]
  ED50: 0.15 mg/kg
[12]
  EC50: 300 nM
[7]
  Max: 189%

## OC(COc1[nH]cnc2ncnc1-2)CN1CCN(C(c2ccc(F)cc2)c2ccc(F)cc2)CC1 (stereo not drawn)
[8]
  Heart rate: 12
[9]
  Cardiac force: 80
[10]
  MAP: 4
[5]
  dP/dt max: 58
[11]
  ED50: 0.72 mg/kg
[13]
  EC50: Not Active
[14]
  Max: inactive

## OC(CSc1[nH]cnc2ncnc1-2)CN1CCN(Cc2ccccc2)CC1 (stereo not drawn)
[8]
  Heart rate: 0
[9]
  Cardiac force: 30
[10]
  MAP: 1
[5]
  dP/dt max: 34
[13]
  EC50: Not Active
[14]
  Max: inactive

## OC(COc1ncnc2c1ncn2C1CCCCO1)CN1CCN(C(c2ccc(F)cc2)c2ccc(F)cc2)CC1 (stereo not drawn)
[8]
  Heart rate: 9
[9]
  Cardiac force: 34
[10]
  MAP: -5
[5]
  dP/dt max: 38
[13]
  EC50: Not Active
[14]
  Max: inactive

## Cn1cnc2c(SCC(O)CN3CCN(C(c4ccc(F)cc4)c4ccc(F)cc4)CC3)ncnc21 (stereo not drawn)
[8]
  Heart rate: -2
[9]
  Cardiac force: 50
[10]
  MAP: -6
[5]
  dP/dt max: 11
[11]
  ED50: 1.9 mg/kg
[12]
  EC50: 600 nM
[7]
  Max: 142%

## OC(CSc1[nH]cnc2ncnc1-2)CN1CCN(C(c2ccc(Br)cc2)c2ccc(Br)cc2)CC1 (stereo not drawn)
[8]
  Heart rate: -2
[9]
  Cardiac force: 148
[10]
  MAP: 11
[5]
  dP/dt max: 108
[11]
  ED50: 0.31 mg/kg
[12]
  EC50: 470 nM
[7]
  Max: 64%

## OC(CSc1[nH]cnc2ncnc1-2)CN1CCN(C(c2ccccc2)c2ccc(Cl)cc2)CC1 (stereo not drawn)
[8]
  Heart rate: -4
[9]
  Cardiac force: 100
[10]
  MAP: 2
[5]
  dP/dt max: 75
[11]
  ED50: 0.49 mg/kg
[12]
  EC50: 440 nM
[7]
  Max: 242%

## OC(COc1[nH]cnc2ncnc1-2)CN1CCN(C(c2ccccc2)c2ccccc2)CC1 (stereo not drawn)
[8]
  Heart rate: 2
[9]
  Cardiac force: 69
[10]
  MAP: 4
[5]
  dP/dt max: 37
[11]
  ED50: 0.9 mg/kg
[13]
  EC50: Not Active
[14]
  Max: inactive

## OC(CSc1[nH]cnc2ncnc1-2)CN1CCN(C(c2ccc(Cl)cc2Cl)c2ccc(Cl)cc2Cl)CC1 (stereo not drawn)
[8]
  Heart rate: 6
[9]
  Cardiac force: 69
[10]
  MAP: -10
[5]
  dP/dt max: 47
[11]
  ED50: 0.9 mg/kg
[12]
  EC50: 1600 nM
[7]
  Max: 49%

## OC(CSc1[nH]cnc2ncnc1-2)CN1CCN(C(c2ccc(C(F)(F)F)cc2)c2ccc(C(F)(F)F)cc2)CC1 (stereo not drawn)
[8]
  Heart rate: 0
[9]
  Cardiac force: 71
[10]
  MAP: 5
[5]
  dP/dt max: 47
[12]
  EC50: 1000 nM
[7]
  Max: 47%

## OC(CSc1ncnc2c1ncn2-c1ccccc1)CN1CCN(C(c2ccc(F)cc2)c2ccc(F)cc2)CC1 (stereo not drawn)
[8]
  Heart rate: 4
[9]
  Cardiac force: 12
[10]
  MAP: -3
[5]
  dP/dt max: 5
[13]
  EC50: Not Active
[14]
  Max: inactive

## Cc1nc(SCC(O)CN2CCN(C(c3ccc(F)cc3)c3ccc(F)cc3)CC2)c2[nH]cnc2n1 (stereo not drawn)
[8]
  Heart rate: 1
[9]
  Cardiac force: 23
[10]
  MAP: 1
[5]
  dP/dt max: 17

## O=S(=O)(O)OC(CSc1[nH]cnc2ncnc1-2)CN1CCN(C(c2ccc(F)cc2)c2ccc(F)cc2)CC1 (stereo not drawn)
[8]
  Heart rate: 6
[9]
  Cardiac force: 159
[10]
  MAP: 6
[5]
  dP/dt max: 110
[11]
  ED50: 0.26 mg/kg
[12]
  EC50: 390 nM
[7]
  Max: 57%

## CC(=O)OC(CSc1[nH]cnc2ncnc1-2)CN1CCN(C(c2ccc(F)cc2)c2ccc(F)cc2)CC1 (stereo not drawn)
[8]
  Heart rate: -4
[9]
  Cardiac force: 145
[10]
  MAP: -12
[5]
  dP/dt max: 62
[11]
  ED50: 0.3 mg/kg
[12]
  EC50: 700 nM
[7]
  Max: 248%
